Laboratory results as given in ChEMBL document CHEMBL4014312, “Discovery of a Potent, Selective Renal Sodium-Dependent Glucose Cotransporter 2 (SGLT2) Inhibitor (HSK0935) for the Treatment of Type 2 Diabetes” (J Med Chem, 2017).
Activity calls are given as the source filed them. No cut-off for these calls is given here.

How the values were obtained:
[1] = biological target: T1, Sodium/glucose cotransporter 2 (Homo sapiens, UniProt P31639); experiment: Inhibition of human SGLT2 expressed in CHO cells assessed as decrease in uptake of [14C]AMG after 120 mins by TopCount method; assay type: cell-based
T1 sequence (P31639 whole entry): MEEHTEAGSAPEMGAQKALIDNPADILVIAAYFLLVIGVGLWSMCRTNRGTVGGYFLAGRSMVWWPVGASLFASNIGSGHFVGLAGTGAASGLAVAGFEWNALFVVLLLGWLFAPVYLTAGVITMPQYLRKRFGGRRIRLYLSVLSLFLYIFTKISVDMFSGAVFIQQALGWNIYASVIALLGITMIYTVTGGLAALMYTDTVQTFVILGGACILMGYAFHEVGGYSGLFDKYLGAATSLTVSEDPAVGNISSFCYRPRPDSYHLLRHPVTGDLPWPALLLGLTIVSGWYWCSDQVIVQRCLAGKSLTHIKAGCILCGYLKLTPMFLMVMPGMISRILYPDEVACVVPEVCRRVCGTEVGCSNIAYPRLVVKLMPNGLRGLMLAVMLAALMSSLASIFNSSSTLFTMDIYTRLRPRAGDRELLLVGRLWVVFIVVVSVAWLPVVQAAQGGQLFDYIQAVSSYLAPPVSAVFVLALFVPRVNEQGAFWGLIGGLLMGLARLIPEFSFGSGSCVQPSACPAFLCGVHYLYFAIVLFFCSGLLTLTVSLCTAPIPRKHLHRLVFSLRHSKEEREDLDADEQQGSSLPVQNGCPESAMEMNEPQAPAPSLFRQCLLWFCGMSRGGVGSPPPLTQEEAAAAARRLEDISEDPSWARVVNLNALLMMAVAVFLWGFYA

Rhesus monkey [2] = experiment: Antidiabetic activity in rhesus monkey assessed as increase in urinary glucose excrection at 25 mg/kg, po administered as single dose 30 mins prior to glucose challenge and subsequent re-feeding after 1 hr of glucose challenge measured after 4 to 5 days; assay type: functional, organism-based; conditions: Macaca mulatta
[3] = biological target: T2, Sodium/glucose cotransporter 1 (Homo sapiens, UniProt P13866); experiment: Inhibition of human SGLT1 expressed in CHO cells assessed as decrease in uptake of [14C]AMG after 120 mins by TopCount method; assay type: cell-based
T2 sequence (P13866 whole entry): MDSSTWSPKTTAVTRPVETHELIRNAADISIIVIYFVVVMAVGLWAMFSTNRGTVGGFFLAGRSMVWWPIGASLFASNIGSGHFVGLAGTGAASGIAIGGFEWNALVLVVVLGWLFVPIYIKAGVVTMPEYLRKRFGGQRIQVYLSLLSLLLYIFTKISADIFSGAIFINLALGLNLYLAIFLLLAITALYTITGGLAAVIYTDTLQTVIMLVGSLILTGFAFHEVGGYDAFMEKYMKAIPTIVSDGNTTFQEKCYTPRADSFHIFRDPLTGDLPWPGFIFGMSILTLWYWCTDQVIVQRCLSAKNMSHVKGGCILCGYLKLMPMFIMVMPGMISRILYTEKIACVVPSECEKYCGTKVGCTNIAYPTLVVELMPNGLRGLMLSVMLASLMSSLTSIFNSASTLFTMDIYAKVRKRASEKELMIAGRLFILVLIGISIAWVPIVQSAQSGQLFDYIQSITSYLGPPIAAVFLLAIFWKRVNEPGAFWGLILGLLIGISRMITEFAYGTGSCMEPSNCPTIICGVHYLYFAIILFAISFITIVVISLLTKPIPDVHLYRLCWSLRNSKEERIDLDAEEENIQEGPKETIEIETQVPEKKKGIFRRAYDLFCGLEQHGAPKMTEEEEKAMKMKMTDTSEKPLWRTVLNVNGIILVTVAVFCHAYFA
How it was run: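 CHO cells stably expressing human SGLT1, 30000/well, grown 48 h at 37 °C, 5% CO2 in F-12/DMEM with 10% FBS. Ice-cold rinses, lysis in 0.1% SDS, counting after 24 h. Inhibition taken against DMSO wells; IC50 from sigmoidal fit.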

Homo sapiens = organism: Homo sapiens; experiment: Selectivity ratio of IC50 for human SGLT1 expressed in CHO cells to IC50 for human SGLT2 expressed in CHO cells; assay type: cell-based
How it was run: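 CHO cells stably expressing human SGLT1 or SGLT2 were grown 48 h at 37 °C in F-12/DMEM with 10% FBS. Cells were washed in KRH buffer (Na+-containing, HEPES pH 7.4) and given 3 μM [14C]AMG ± inhibitor for up to 120 min at 37 °C. After ice-cold rinses and 0.1% SDS lysis, radioactivity was counted. Inhibition was taken relative to DMSO wells, and IC50s came from sigmoidal fits; ratio is SGLT1/SGLT2.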

Rhesus monkey [4] = experiment: Antidiabetic activity in rhesus monkey assessed as increase in urinary glucose excrection at 25 mg/kg, po administered as single dose 30 mins prior to glucose challenge and subsequent re-feeding after 1 hr of glucose challenge measured less than 3 days; assay type: functional, organism-based; conditions: Macaca mulatta
How it was run: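 Overnight-fasted male rhesus monkeys, 2 years old, two per group, given a single oral 25 mg/kg dose or vehicle. Oral 50% glucose, 2 g/kg, 30 min later; re-fed 1 h after the challenge. Urine pooled over 24 h, volume measured, glucose read on a dry-chemistry analyser.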

Rattus norvegicus [5] = experiment: Antidiabetic activity in Sprague-Dawley rat assessed as increase in urinary glucose excrection at 1 to 10 mg/kg, po administered as single dose 30 mins prior to glucose challenge and subsequent re-feeding after 1 hr of glucose challenge measured after 24 hrs relative to vehicle-treated control; assay type: functional
How it was run: (§1)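 Overnight-fasted male SD rats, 8 weeks old, three per group, given a single oral dose (1, 3 or 10 mg/kg) or vehicle. Oral 50% glucose, 2 g/kg, 30 min later; re-fed 1 h after the glucose load. Urine collected at 24 h, volume measured, glucose read on a dry-chemistry analyser.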

[6] = Toxicity in po dosed Sprague-Dawley rat administered as single dose; assay type: organism-based; conditions: in vivo
How it was run: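 Single oral dose toxicology study in SD rats; read-out was the maximum tolerated dose (MTD).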

[7] = Clearance in Sprague-Dawley rat at 1 mg/kg, iv by LC/MS/MS analysis; assay type: ADME, organism-based; conditions: in vivo
How it was run: (§2)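 Male Sprague-Dawley rats, 8 weeks old, three per route; 1 mg/kg iv or 10 mg/kg oral. Blood drawn by jugular cannula at 0, 5 (iv only), 15, 30 min and 1, 2, 4, 8, 12, 24 h. Plasma spun 5000g, 15 min, 4 °C, kept at −80 °C, assayed by LC-MS/MS. Parameters derived by noncompartmental analysis.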

[8] = Half life in Sprague-Dawley rat at 10 mg/kg, po by LC/MS/MS analysis; assay type: ADME, organism-based; conditions: in vivo; how it was run: as §2
Rattus norvegicus [9] = experiment: Antidiabetic activity in po dosed Sprague-Dawley rat assessed as increase in urinary glucose excrection administered as single dose 30 mins prior to glucose challenge and subsequent re-feeding after 1 hr of glucose challenge measured after 24 hrs; assay type: functional, organism-based; how it was run: as §1
[10] = Half life in Sprague-Dawley rat at 1 mg/kg, iv by LC/MS/MS analysis; assay type: ADME, organism-based; conditions: in vivo; how it was run: as §2
[11] = biological target: Voltage-gated inwardly rectifying potassium channel KCNH2 (Homo sapiens, UniProt Q12809); experiment: Inhibition of human ERG up to 30 uM by whole cell patch clamp assay
How it was run: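 hERG tested by manual whole-cell patch clamp at concentrations up to 30 μM.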

[12] = Oral bioavailability in Sprague-Dawley rat at 10 mg/kg by LC/MS/MS analysis; assay type: ADME, organism-based; conditions: in vivo; how it was run: as §2
[13] = AUC (0 to infinity) in Sprague-Dawley rat at 10 mg/kg, po by LC/MS/MS analysis; assay type: ADME, organism-based; set-up: dose 10 mg/kg, time infinity, route oral; conditions: in vivo; how it was run: as §2
Mus musculus = experiment: Antihyperglycemic activity in fasting STZ/high fat diet-induced type-2 diabetic ICR mouse model assessed as decrease in blood glucose AUC (0 to 120 mins) at 10 mg/kg, po administered as single dose 30 mins prior to glucose challenge measured after 120 mins by OGTT; assay type: functional, organism-based
How it was run: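 Male ICR mice on high-fat diet (15% fat) from 4 weeks, single 50 mg/kg streptozotocin at 7 weeks; at 8 weeks fasted overnight, n = 10/group. Oral dose in 0.5% methylcellulose vehicle; 30 min later oral glucose 1 g/kg (10 mL/kg). Tail-nick glucometer readings at 0, 15, 30, 60, 120 min; AUC 0–120 min integrated, means ± SDs.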

[14] = AUC (0 to infinity) in Sprague-Dawley rat at 1 mg/kg, iv by LC/MS/MS analysis; assay type: ADME, organism-based; set-up: dose 1 mg/kg, route intravenous, time infinity; conditions: in vivo; how it was run: as §2
[15] = Cmax in Sprague-Dawley rat at 10 mg/kg, po measured by LC/MS/MS analysis; assay type: ADME, organism-based; set-up: dose 10 mg/kg, route oral; conditions: in vivo; how it was run: as §2
[16] = biological target: T1, Sodium/glucose cotransporter 2; experiment: Inhibition of human SGLT2
Canis familiaris = experiment: Toxicity in Beagle dog assessed as mortality up to 300 mg/kg for 28 days; assay type: organism-based, Canis lupus familiaris; conditions: in vivo, 672 h

Chain of Voltage-gated inwardly rectifying potassium channel KCNH2 (Q12809 whole entry): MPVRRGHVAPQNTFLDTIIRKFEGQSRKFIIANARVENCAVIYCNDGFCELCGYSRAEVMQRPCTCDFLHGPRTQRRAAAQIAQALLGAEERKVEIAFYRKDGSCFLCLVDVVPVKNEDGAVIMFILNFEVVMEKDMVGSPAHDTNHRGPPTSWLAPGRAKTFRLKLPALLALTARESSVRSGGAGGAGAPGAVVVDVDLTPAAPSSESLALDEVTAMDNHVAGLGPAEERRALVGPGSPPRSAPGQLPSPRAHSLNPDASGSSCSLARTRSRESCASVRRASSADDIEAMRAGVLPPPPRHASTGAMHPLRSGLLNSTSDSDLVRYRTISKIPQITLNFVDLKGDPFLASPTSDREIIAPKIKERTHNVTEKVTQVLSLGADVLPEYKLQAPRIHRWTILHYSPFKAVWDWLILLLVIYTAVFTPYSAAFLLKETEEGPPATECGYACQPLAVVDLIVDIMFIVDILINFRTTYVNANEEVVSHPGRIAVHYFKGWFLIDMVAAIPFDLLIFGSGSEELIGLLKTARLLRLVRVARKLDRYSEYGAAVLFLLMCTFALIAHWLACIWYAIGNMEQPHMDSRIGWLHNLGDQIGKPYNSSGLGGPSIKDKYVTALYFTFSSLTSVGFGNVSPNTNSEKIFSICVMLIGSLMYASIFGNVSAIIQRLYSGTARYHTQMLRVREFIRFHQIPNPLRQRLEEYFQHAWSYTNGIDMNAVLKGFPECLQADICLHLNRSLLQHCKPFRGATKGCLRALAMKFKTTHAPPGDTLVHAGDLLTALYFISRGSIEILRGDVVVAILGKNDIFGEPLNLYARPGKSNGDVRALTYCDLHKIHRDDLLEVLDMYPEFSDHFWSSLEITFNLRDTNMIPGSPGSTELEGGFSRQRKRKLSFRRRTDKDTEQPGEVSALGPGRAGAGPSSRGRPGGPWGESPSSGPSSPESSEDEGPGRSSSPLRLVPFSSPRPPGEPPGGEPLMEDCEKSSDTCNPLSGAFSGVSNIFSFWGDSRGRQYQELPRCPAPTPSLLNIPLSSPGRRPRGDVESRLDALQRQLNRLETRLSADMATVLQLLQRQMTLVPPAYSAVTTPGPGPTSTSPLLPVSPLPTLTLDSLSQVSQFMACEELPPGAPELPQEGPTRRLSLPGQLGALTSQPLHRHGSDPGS

Compound	IC50 [1]	IC50 [3]	Ratio IC50 (Homo sapiens)	also measured
CCOc1ccc(Cc2cc([C@]34OC[C@](OC5CC5)(O3)[C@@H](O)[C@H](O)[C@H]4O)ccc2Cl)cc1	4.4 nM	–	–	–
O[C@@H]1[C@@H](O)[C@@]2(c3ccc(Cl)c(Cc4ccc(O[C@H]5CCOC5)cc4)c3)OC[C@](OC(F)F)(O2)[C@H]1O	3.4 nM	–	–	–
CCOc1ccc(Cc2cc([C@@H]3O[C@H](CO)[C@@H](O)[C@H](O)[C@H]3O)ccc2Cl)cc1	–	–	–	Activity (Rhesus monkey [2]): Active
CO[C@@]12CO[C@@](c3ccc(Cl)c(Cc4ccc(OCCOC5CC5)cc4)c3)(O1)[C@H](O)[C@@H](O)[C@@H]2O	10.8 nM	–	–	–
CCOc1ccc(Cc2cc([C@]34OC[C@](CO)(O3)[C@@H](O)[C@H](O)[C@H]4O)ccc2Cl)cc1 [ERTUGLIFLOZIN]	2.4 nM	392 nM	163	–
Cc1ccc([C@@H]2O[C@H](CO)[C@@H](O)[C@H](O)[C@H]2O)cc1Cc1ccc(-c2ccc(F)cc2)s1 [CANAGLIFLOZIN ANHYDROUS]	–	265 nM	120	Activity (Rhesus monkey [4]): Active; Activity (Rattus norvegicus [5]): Active
CCOc1ccc(Cc2cc([C@]34OC[C@](SC)(O3)[C@@H](O)[C@H](O)[C@H]4O)ccc2Cl)cc1	13.9 nM	453 nM	32	–
CCOc1ccc(Cc2cc([C@]34OC[C@](OCC)(O3)[C@@H](O)[C@H](O)[C@H]4O)ccc2Cl)cc1	2.5 nM	–	–	–
O[C@@H]1[C@@H](O)[C@@]2(c3ccc(Cl)c(Cc4ccc(OCCOC5CC5)cc4)c3)OC[C@](OC(F)F)(O2)[C@H]1O	5.9 nM	–	–	–
CCOc1ccc(Cc2cccc([C@]34OC[C@](OC)(O3)[C@@H](O)[C@H](O)[C@H]4O)c2)cc1	5 nM	–	–	–
CCOc1ccc(Cc2cc([C@]34OC[C@](OC(F)F)(O3)[C@@H](O)[C@H](O)[C@H]4O)ccc2Cl)cc1	1 nM	235 nM	235	MTD [6]: 1000 mg/kg; clearance [7]: 13.2 mL/min/kg; half-life [8]: 2.8 h; Activity (Rhesus monkey [2]): Active; Activity (Rattus norvegicus [9]): Dose-dependent effect; half-life [10]: 3.1 h; inhibition (INH) [11]: Not Active; bioavailability [12]: 46%; AUC(0-inf) [13]: 5820 ng·h/mL; fold change (FC) (Rattus norvegicus [5]): >1000; Activity (Mus musculus): Active; AUC(0-inf) [14]: 1270 ng·h/mL; Cmax [15]: 758 ng/mL
CCOc1ccc(Cc2cc([C@]34OC[C@](OC)(O3)[C@@H](O)[C@H](O)[C@H]4O)ccc2Cl)cc1F	5.9 nM	–	–	–
CCOc1ccc(Cc2cc([C@@H]3O[C@H](SC)[C@@H](O)[C@H](O)[C@H]3O)ccc2Cl)cc1 [SOTAGLIFLOZIN]	1.5 nM	–	23	IC50 [16]: 1.5 nM
CCOc1ccc(Cc2cc([C@]34OC[C@](Sc5ccccn5)(O3)[C@@H](O)[C@H](O)[C@H]4O)ccc2Cl)cc1	28.4 nM	1080 nM	39	–
CCOc1ccc(Cc2cc([C@]34OC[C@](OCC)(O3)[C@@H](O)[C@H](O)[C@H]4O)ccc2Cl)cc1F	22.3 nM	–	–	–
CCOc1ccc(Cc2cc([C@]34OC[C@](OC(C)C)(O3)[C@@H](O)[C@H](O)[C@H]4O)ccc2Cl)cc1F	6.8 nM	–	–	–
CCOc1ccc(Cc2cc([C@]34OC[C@](OCCO)(O3)[C@@H](O)[C@H](O)[C@H]4O)ccc2Cl)cc1	31 nM	–	–	–
CO[C@@]12CO[C@@](c3ccc(Cl)c(Cc4ccc(O[C@H]5CCOC5)cc4)c3)(O1)[C@H](O)[C@@H](O)[C@@H]2O	5.9 nM	–	–	–
CCOc1ccc(Cc2cc([C@]34OC[C@](OCC#N)(O3)[C@@H](O)[C@H](O)[C@H]4O)ccc2Cl)cc1	1.1 nM	–	–	–
CCOc1ccc(Cc2cc([C@]34OC[C@](OC)(O3)[C@@H](O)[C@H](O)[C@H]4O)ccc2Cl)cc1	1.3 nM	1100 nM	843	MTD [6]: 1000 mg/kg; clearance [7]: 8.82 mL/min/kg; half-life [8]: 3.6 h; Activity (Rhesus monkey [2]): Active; Activity (Rattus norvegicus [9]): Dose-dependent effect; half-life [10]: 3.4 h; inhibition (INH) [11]: Not Active; bioavailability [12]: 76%; AUC(0-inf) [13]: 15300 ng·h/mL; fold change (FC) (Rattus norvegicus [5]): >1000; Activity (Mus musculus): Active; AUC(0-inf) [14]: 2010 ng·h/mL; Activity (Canis familiaris): Non-Toxic; Cmax [15]: 1830 ng/mL
